# Shown are actives, neighbours in structure and some others; about 3.9% of the full set was active somewhere.
# ANO1 activ – mouse TMEM16A channel activation, primary screen; HEK293 TMEM16A/YFP-H148Q/I152L, iodide quench fluorescence; hits give low values; Q8BHY3; actives 0.3% (n = 340,000); B-score at 10 µM;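 active = fluorescence-ratio B-score plate-corrected deviation score at least 3 library SD below zero, with starting fluorescence score within 5 deviations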;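 note: channel opened by trigger with iodide after compound preincubation; score built on the fluorescence ratio of max minus min over baseline; more negative score means more quench and so TMEM16A activation or potentiation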
# CRFBP-R2 agonist – CRF-BP/CRF-R2 complex agonism. HEK293 CRF-R2/CRF-BP, calcium dye fluorescence (FLIPR); percent of saturating CRF peptide response. activation, % at 13.2 µM. actives 0.46% (n = 350,000);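 active = activation of at least 50%, plus an integration ratio under a set limit after plate pattern correction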;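 note: plate controls were neutral control wells without compound for no effect and CRF at EC100 for full effect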
# TMEM16A inh – blocks the mouse calcium-activated chloride channel TMEM16A; actives 1.2% (n = 310,000); Q8BHY3; normalized B-score (activity score, 25-100; higher = stronger inhibition) at 10 µM; HEK293 TMEM16A/YFP iodide influx fluorescence, ionomycin; AID 588511;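 active = ratio plate-corrected score three or more library SD toward inhibition, starting fluorescence score within five deviations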;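 note: score derived from kinetic fluorescence span divided by baseline fluorescence per well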
# TAAR1 agonist – agonists of human TAAR1 | Q96RJ0 | AID 624467 | activation, % at 3 µM | actives 0.99% (n = 360,000) | CHO RD-HGA16 TAAR1, Fluo-8 calcium fluorescence; vehicle wells 0%, saturating PEA agonist 100%;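 active = activation above the mean activation of all test compounds in the run plus 3 SD, cut at about 38% in these data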
#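 Signal – calcium-sensitive Fluo-8 signal, excitation 470-495, emission 515-575 nm · System – RD-HGA16 (CHO) cells co-expressing Gα16 and hTAAR1 · Incubation – 17-24 h seeding, 75 min 37 °C dye, 30 min RT · Compound dosing – 3 µM single concentration · Repeats – no replicates (n 1)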
# TAAR1 antagonist – human TAAR1 antagonism | Q96RJ0 | actives 1.5% (n = 360,000) | CHO RD-HGA16 TAAR1, Fluo-8 calcium fluorescence, antagonist | inhibition, % at 3 µM | AID 624466;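 active = inhibition above a per-plate cutoff, the mean inhibition of test compounds on that plate plus 3 SD, cut at about 49% in these data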;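 note: 0% = DMSO plus EC80 beta-PEA response and 100% = DMSO alone without agonist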
#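 Material: CHO RD-HGA16 cells bearing hTAAR1; compound dosing: one-point dosing, 3 µM nominal final; schedule: dye loading 75 min at 37 °C, then 30 min room temperature; measured by: calcium fluorescence with Fluo-8; control set: vehicle and agonist controls; replication: n of 1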
# CRFBP-R2 block – CRF-BP/CRF-R2 complex antagonism. HEK293 CRF-R2/CRF-BP, CRF-induced calcium fluorescence. inhibition, % at 11.8 µM. actives 0.59% (n = 350,000). AID 588475;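 active = inhibition of the ligand-induced calcium signal above about 50% at the single tested concentration, limit read from the data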
# TMEM16A reconf – reconfirmed blocker of mouse TMEM16A calcium-activated chloride channel. shares compounds with TMEM16A inh. HEK293 TMEM16A/YFP-H148Q, iodide quench fluorescence; ionomycin added to raise cell calcium. inhibition, % at 10 µM. actives 39% (n = 2,300). AID 652189;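 active = mean duplicate percent inhibition, scaled so buffer wells are 0 and the reference blocker 100, over three buffer SD above buffer mean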
# HEK293 Ca mobil – calcium mobilization counter-screen hit for TMEM16A inhibitor series | calcium response (% of ionomycin), % at 10 µM | actives 2% (n = 2,300) | TMEM16A/YFP HEK293, Fluo4 calcium mobilization | shares compounds with TMEM16A inh;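 active = duplicate-averaged calcium signal over 20% of the ionomycin maximum, relative to buffer baseline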;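 note: each well's signal is peak minus trough fluorescence divided by its pre-addition baseline; 0% = buffer wells and 100% = ionomycin wells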
# Parental YFP cnt – counter-screen for TMEM16A inhibitors: effect in parental YFP-HEK293 cells; 2,300 tested, under 10 active; YFP ratio F(max-min)/F0 at 10 µM; shares compounds with TMEM16A inh; iodide YFP quench, ionomycin; AID 652233;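 active = yellow fluorescent protein signal ratio exceeding the buffer control mean by over 5 SD of those controls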;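 note: ratio is mean of duplicate wells from kinetic YFP trace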
# ClC-1 inh – selectivity of TMEM16A inhibitors: inhibition of rat ClC-1 chloride channel; shares compounds with TMEM16A inh; CHO ClC-1-YFP, iodide influx fluorescence quench; iodide control reads 0, buffer control 100; ratio percent, % at 10 µM; 2,300 tested, under 10 active;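 active = duplicate-mean ratio percent above the mean of iodide-only control wells, which defines zero, plus 5 of their SD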;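 note: higher percent means stronger block of ClC-1 iodide influx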
# Starred values were filed as active, the others as inactive; i = inactive; x = no result given.
SMILES,ANO1 activ,CRFBP-R2 agonist,TMEM16A inh,TAAR1 agonist,TAAR1 antagonist,CRFBP-R2 block,others
Cc1cccc(C)c1-n1nnnc1C(c1cc2ccccc2o1)N1CCC(n2c(=O)[nH]c3ccccc32)CC1 (stereo not given),x,x,x,0,37,x,
Cc1cccc(N2C(=O)NC(=O)/C(=C/c3cc4c(cc3[N+](=O)[O-])OCO4)C2=O)c1,i,0,i,0,-8,-7,TMEM16A reconf=i;HEK293 Ca mobil=120%*;Parental YFP cnt=-0.84;ClC-1 inh=-14
CS(=O)(=O)NNP(=O)(NNS(C)(=O)=O)NC(=O)c1ccc(Br)cc1,i,-1,i,0,-7,30,
COc1ccc(-n2nnnc2C(c2cccc(OC)c2OC)N2CCC(n3c(=O)[nH]c4ccccc43)CC2)cc1 (stereo not given),x,x,x,13,56*,x,
CCOC(=O)C1(CCc2ccccc2)CCN(Cc2ccc3c(c2)OCCO3)CC1,i,3,25*,3,21,-35,TMEM16A reconf=i;HEK293 Ca mobil=i;Parental YFP cnt=-1.1;ClC-1 inh=-8
COc1cc(C[C@@H](C)N)c(OC)cc1I,i,0,i,22,-7,10,
O=c1[nH]c2ccccc2n1C1CCN(C(c2ccccc2OC(F)(F)F)c2nnnn2-c2ccc3c(c2)OCCO3)CC1 (stereo not given),x,x,x,12,52*,x,
CCC(c1nnnn1-c1ccc2c(c1)OCCO2)N1CCC(n2c(=O)[nH]c3ccccc32)CC1 (stereo not given),x,x,x,18,66*,x,
O=c1[nH]c2ccccc2n1C1CCN(C(c2nnnn2-c2ccc3c(c2)OCCO3)C2CC2)CC1 (stereo not given),x,x,x,15,62*,x,
CC(C)c1ccc(C2NCc3ccccc3-n3cccc32)cc1 (stereo not given),i,2,i,29,63*,-44,
C[n+]1c(-c2ccccc2)c2cc(N)ccc2c2ccc(N)cc21,i,24,i,2,2,-26,
CC(=O)Nc1ccccc1C(=O)C(=O)Nc1cccc(C(=O)N2CCC3(CC2)OCCO3)c1,i,-3,i,3,-15,1,
Cn1c(O)c(C=Nc2ccc(Br)cc2)c(=O)n(C)c1=O,i,-2,i,0,-6,-14,
CCC(=NCCCn1ccnc1)c1c(O)n(-c2ccc(OC)cc2)c(=O)[nH]c1=O,i,-2,i,1,-6,16,
CC(C)(C)c1cc(C=C(C#N)C#N)cc(C(C)(C)C)c1O,i,53*,100*,1,37,35,
O=c1[nH]c(=O)n(-c2ccc(F)cc2)c(O)c1/C=C1\C=Nc2ccccc21,i,102*,i,4,18,-47,
O=c1[nH]c2ccccc2n1C1CCN(C(c2ccccc2)c2nnnn2-c2ccc3c(c2)OCCO3)CC1 (stereo not given),x,x,x,22,62*,x,
O=c1[nH]c2ccccc2n1C1CCN(C(c2cccc3ccccc23)c2nnnn2Cc2ccccc2)CC1 (stereo not given),x,x,x,8,50*,x,
COC1CCC(OC2CC(C3(C)CCC4(CC(O)C(C)C(C(C)/C=C(\C)C(=O)C(C)CC(C)C(=O)O)O4)O3)OC3(OC(C4OC(O)(CO)C(C)CC4C)CC3C)C2C)OC1C (stereo not given),-4.8*,25,x,2,-14,-42,
Cn1cc(C=C2C(=O)NC(=O)NC2=O)c2ccccc21,i,59*,i,0,5,-36,
CN1CCc2nc(N)c(C#N)c(-c3ccccc3)c2C1,i,0,i,27,20,12,TMEM16A reconf=i;HEK293 Ca mobil=i;Parental YFP cnt=-0.95;ClC-1 inh=-2
O=[N+]([O-])c1ccc(N2CCCCCC2)c2ncccc12,i,0,25*,3,-8,10,TMEM16A reconf=i;HEK293 Ca mobil=i;Parental YFP cnt=-0.88;ClC-1 inh=1
C[C@@H]1CNCCN1c1ccc(N2CC[C@@H](O)C2)c(C#N)c1,x,x,x,0,-28,x,
COc1ccc(CN2C(=O)NC(=O)/C(=C/c3ccoc3)C2=O)cc1,i,10,i,15,-2,51*,
CN1CCN(C(=O)COc2ccc(-c3nc4ccccc4s3)cc2)CC1,i,8,i,2,-8,0,
SMILES,ANO1 activ,CRFBP-R2 agonist,TMEM16A inh,TAAR1 agonist,TAAR1 antagonist,CRFBP-R2 block,others
CO[C@H]1CC=C2CCN3CCC4=C(CC(=O)OC4)[C@]23C1,i,-1,i,0,-3,7,
CSCCC(c1nnnn1-c1ccc2c(c1)OCCO2)N1CCC(n2c(=O)[nH]c3ccccc32)CC1 (stereo not given),x,x,x,13,62*,x,
Cc1ccc(-c2cc(-c3ccc(C)cc3)[n+](-c3ccc(C(=O)[O-])cc3)c(-c3ccc(C)cc3)c2)cc1,i,16,i,1,1,-5,
COc1ccc(C(c2nnnn2-c2c(C)cccc2C)N2CCC(n3c(=O)[nH]c4ccccc43)CC2)cc1 (stereo not given),x,x,x,3,-31,x,
O=c1[nH]c2ccccc2n1C1CCN(C(CCc2ccccc2)c2nnnn2C2CCCC2)CC1 (stereo not given),x,x,x,16,56*,x,
CCOC(=O)[C@]12Cc3cc4ccccc4cc3[C@H]1N(Cc1ccccc1)C(=O)c1cc(OC)ccc12,x,x,x,1,-50,x,
O=C(Cc1cccs1)N1CCC2(CC1)OCCO2,i,-2,i,14,-1,5,TMEM16A reconf=i;HEK293 Ca mobil=i;Parental YFP cnt=-0.94;ClC-1 inh=-2
O=C1NC(=O)C(=Cc2coc3ccccc3c2=O)C(=O)N1,i,71*,i,-1,-22,-45,
O=C1NC(=O)N(Cc2ccc(F)cc2)C(=O)/C1=C\C=C\c1ccco1,i,11,i,17,30,-59,
O=C(Nc1ccc(C(F)(F)F)cc1)c1cccn(Cc2ccc3c(c2)OC(F)(F)O3)c1=O,i,1,25*,5,-8,-18,TMEM16A reconf=i;HEK293 Ca mobil=i;Parental YFP cnt=-0.99;ClC-1 inh=-12
O=[N+]([O-])c1ccc(N2CCCCCC2)c2nonc12,i,191*,i,162*,66*,-136,
Cc1ccc(N=C(/N=C(\N)N[N+](=O)[O-])Nc2ccc(C)cc2)cc1,i,0,i,0,-12,-7,

# Source: PubChem BioAssay (several laboratories)
